According to ChEMBL document CHEMBL6071141, “In vitro and in vivo evaluation of Bombesin-MMAE conjugates for targeted tumour therapy” (Eur J Med Chem, 2024):
Numbered stars: 1 amine (or outer) side, 2 acyl side, 3 side chain; on linkers, the order of the positions; unused ones are H or OH. Bridge positions count the residues as written; N and C are the ends. Square brackets hold non-standard residues; d marks the D form. Peptide text beside a SMILES is read from it. I, II: the chains in the order shown. * marks the point of attachment. Hexanoyl(6-succinimido-3yl) = O=C1CC([*:1])C(=O)N1CCCCCC(=O)[*:2]; Dolaproine = CO[C@@H]([C@@H]1CCCN1)[C@@H](C)C(=O)O; X2 = O=C([C@H](CC1=CSC2C=CC=CC12)N[*:1])[*:2]; Dil = CC[C@H](C)[C@H](NC)[C@@H](CC(=O)O)OC; PABC = O=C(OCc1ccc(N[*:1])cc1)[*:2]; X3 = C[C@@H](N*)[C@@H](O)c1ccccc1; Cit = NC(=O)NCCC[C@H](N)C(=O)O; PEG4 = NCCOCCOCCOCCOCCC(=O)O; NMeV = CN[C@H](C(=O)O)C(C)C; Nle = CCCC[C@H](N)C(=O)O

How the values were obtained:
[1] = Cytotoxicity against human PC-3 cells assessed as inhibition of cell growth incubated for 72 hrs by CellTiter 96 aqueous assay; assay type: toxicity, cell-based
Summary of the method: (§1)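 PC-3 or MDA-MB-231 cells were treated the day after seeding with serial dilutions, from 2000 nM for conjugates and 100 nM for MMAE, for 72 h. Then the assay was stopped, or run 72 h more after a medium change (single) or re-treatment (double). Controls got 0.05 % DMSO. Read-out was MTS absorbance at 490 nm after 90 min. IC50 by non-linear regression; ≥2 experiments, triplicates.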

[2] = Cytotoxicity against human cells MDA-MB-231 assessed as inhibition of cell growth incubated for 72 hrs by CellTiter 96 aqueous assay; assay type: toxicity, cell-based; settings: MDA-MB-231 cells; summary of the method: as §1
[3] = Cytotoxicity against human PC-3 cells assessed as inhibition of cell growth incubated with compound for 72 hrs followed by further incubated for 72 hrs (single treatment) by CellTiter 96 aqueous assay; assay type: toxicity, cell-based; summary of the method: as §1
[4] = Cytotoxicity against human PC-3 cells assessed as inhibition of cell growth incubated for 72 hrs and followed by treated with compound continued incubation for further 72 hrs (double treatment) after retreatment of compound by CellTiter 96 aqueous assay; assay type: toxicity, cell-based; summary of the method: as §1
[5] = Cytotoxicity against human MDA-MB-231 cells assessed as inhibition of cell growth incubated with compound for 72 hrs followed by further incubated for 72 hrs (single treatment) by CellTiter 96 aqueous assay; assay type: toxicity, cell-based; summary of the method: as §1
[6] = Cytotoxicity against human MDA-MB-231 cells assessed as inhibition of cell growth incubated for 72 hrs and followed by treated with compound continued incubation for further 72 hrs (double treatment) after retreatment of compound by CellTiter 96 aqueous assay; assay type: toxicity, cell-based; summary of the method: as §1
[7] = biological target: T1, Gastrin-releasing peptide receptor (Homo sapiens, UniProt P30550); experiment: Displacement of 125 I- [Tyr4] from bombesin receptor 2 in human PC-3 cells assessed as inhibition by radioligand displacement assay; assay type: cell-based
Summary of the method: (§2)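 Competition binding on membrane preparations from PC-3 or MDA-MB-231 cells against ¹²⁵I-[Tyr⁴]-bombesin, with conjugates at 10 μM–10 pM. IC50 was taken as the concentration giving 50 % inhibition of tracer binding.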

[8] = biological target: T1, Gastrin-releasing peptide receptor; experiment: Displacement of 125 I- [Tyr4] from bombesin receptor 2 in human MDA-MB-231 cells assessed as inhibition by radioligand displacement assay; assay type: cell-based; summary of the method: as §2
[9] = Drug uptake in mouse blood at ip administration xenografted with human PC-3 cells measured upto 24 hrs by LC-HRMS; assay type: ADME, organism-based; settings: in vivo
Summary of the method: (§3)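 Mice bearing PC-3 xenografts received a single 2 mg/kg i.p. dose. Blood, tumour, liver, kidneys, heart, lungs and pancreas were collected at 1, 6 and 24 h and pooled per group. Tissues were homogenised in water (1:2 w/v) and centrifuged. Released MMAE was measured by LC-HRMS and expressed as %ID/g (n = 3).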

[10] = Drug uptake in mouse heart at ip administration xenografted with human PC-3 cells measured upto 24 hrs by LC-HRMS; assay type: ADME, organism-based; settings: in vivo; summary of the method: as §3
[11] = Drug uptake in mouse kidney at ip administration xenografted with human PC-3 cells measured upto 24 hrs by LC-HRMS; assay type: ADME, organism-based; settings: in vivo; summary of the method: as §3
[12] = Drug uptake in mouse liver at ip administration xenografted with human PC-3 cells measured upto 24 hrs by LC-HRMS; assay type: ADME, organism-based; settings: in vivo; summary of the method: as §3
[13] = Drug uptake in mouse lungs at ip administration xenografted with human PC-3 cells measured upto 24 hrs by LC-HRMS; assay type: ADME, organism-based, Lung; settings: in vivo; summary of the method: as §3
[14] = Drug uptake in mouse pancreas at ip administration xenografted with human PC-3 cells measured upto 24 hrs by LC-HRMS; assay type: ADME, organism-based; settings: in vivo; summary of the method: as §3
[15] = Metabolic stability in mouse plasma assessed as half life at 5 uM measured upto 24 hrs by LC-HRMS analysis; assay type: ADME, cell-free
Summary of the method: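 Conjugates at 5 μM were incubated in human or mouse plasma at 37 °C, in duplicate. Samples were taken at t0, 0.25, 0.5, 1, 2, 4 and 24 h and quenched with 1 % formic acid in MeCN (2× volume). After centrifugation (14000 rpm, 4 °C), supernatants were diluted 1:1 with water and analysed by LC-HRMS.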

[16] = Toxicity in mouse xenografted with human PC-3 cells assessed as body weight loss at 1 mg/kg, ip administered relative to control; assay type: organism-based; settings: in vivo, 2 mg/kg, in the assay text read “2 mg/kg” for “1 mg/kg”
Summary of the method: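 Toxicity in mice bearing subcutaneous PC-3 tumours after a single i.p. dose 9 days post-inoculation. Free drug at 1 mg/kg, conjugates at 2 mg/kg MMAE-content, in 5 % DMSO in water; solvent controls; eight per group. Body weight followed periodically. Endpoint at 20 % weight loss; behaviour (activity, coat, stool, paleness) also scored.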

PC-3 [17] = experiment: Antitumor activity against human PC-3 cells xenografted in mouse assessed as reduction in tumour volume relative to control; assay type: functional; set-up: scale not given: the % may be the effect or the level left
Summary of the method: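 Acute study in mice bearing subcutaneous PC-3 tumours. Single i.p. dose (0.1 mL) 9 days after inoculation, at a mean tumour volume of 62 mm³. Eight per group, randomized. Conjugates at 2 mg/kg MMAE-content, free MMAE at 1 mg/kg, in 5 % DMSO in water; solvent controls. Calliper volume V = ab²×π/6. Sacrifice at 20 % weight loss or 2000 mm³.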

[18] = Biodistribution in mouse xenografted with human PC-3 cells assessed as tumour environment incubated for 24 hrs by LC-HRMS; assay type: ADME, organism-based, Neoplasm; settings: in vivo; summary of the method: as §3
[19] = Toxicity in mouse xenografted with human PC-3 cells assessed as skin rash at 0.5 mg/kg, ip administered upto 23 days; settings: in vivo, 552 h
PC-3 [20] = experiment: Antitumor activity against human PC-3 cells xenografted with mouse assessed as median survival days at 2 mg/kg, ip (reference value: 33 days)

T1 sequence (P30550 whole entry): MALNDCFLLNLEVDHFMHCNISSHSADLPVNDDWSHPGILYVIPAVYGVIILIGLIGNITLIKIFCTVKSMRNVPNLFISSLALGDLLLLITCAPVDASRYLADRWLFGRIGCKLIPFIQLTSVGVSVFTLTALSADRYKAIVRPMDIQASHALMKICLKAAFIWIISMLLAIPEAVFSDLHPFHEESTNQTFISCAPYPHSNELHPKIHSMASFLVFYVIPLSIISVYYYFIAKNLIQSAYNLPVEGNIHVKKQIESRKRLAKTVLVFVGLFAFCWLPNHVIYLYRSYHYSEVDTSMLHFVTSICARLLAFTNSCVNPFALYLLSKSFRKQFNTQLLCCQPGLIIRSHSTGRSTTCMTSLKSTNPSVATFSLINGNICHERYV

SMILES | IC50 at 72 h [1] | IC50 at 72 h [2] | IC50 at 144 h [3] | IC50 at 144 h [4] | IC50 at 144 h [5] | IC50 at 144 h [6] | IC50 [7] | IC50 [8] | Drug uptake [9] | Drug uptake [10] | Drug uptake [11] | Drug uptake [12] | Drug uptake [13] | Drug uptake [14] | half-life at 5 µM [15] | Activity [16] | Activity (PC-3 [17]) | Drug uptake [18] | Activity [19] | Survival (PC-3 [20])
CCCC[C@H](NC(=O)[C@H](CC(C)C)NC(=O)[C@H](Cc1c[nH]cn1)NC(=O)CNC(=O)[C@@H](NC(=O)[C@H](C)NC(=O)[C@H](CC1=CSC2C=CC=CC12)NC(=O)[C@H](CCC(N)=O)NC(=O)[C@H](CC(N)=O)NC(=O)CCOCCOCCOCCOCCNC(=O)[C@H](CSC1CC(=O)N(CCCCCC(=O)N[C@@H](CCC(=O)O)C(=O)N[C@H](C(=O)N[C@@H](CCCNC(N)=O)C(=O)Nc2ccc(COC(=O)N(C)[C@H](C(=O)N[C@H](C(=O)N(C)[C@@H]([C@@H](C)CC)[C@@H](CC(=O)N3CCC[C@H]3[C@H](OC)[C@@H](C)C(=O)N[C@H](C)[C@@H](O)c3ccccc3)OC)C(C)C)C(C)C)cc2)C(C)C)C1=O)NC(C)=O)C(C)C)C(N)=O (stereo partly drawn) (I: Ac-C[PEG4]NQ[X2]AVGHL[Nle]-NH2 / II: EV[Cit][PABC][NMeV]V[Dil][Dolaproine]-X3; linker I:1-II:N via Hexanoyl(6-succinimido-3yl)) | 0.0539 µM | 0.501 µM | 0.0156 µM | 0.0118 µM | 0.0487 µM | 0.0464 µM | 0.0936 µM | 0.106 µM | Not Active | Not Active | Not Active | Not Active | Not Active | Not Active | – | – | – | – | – | –
CC[C@H](C)[C@@H]([C@@H](CC(=O)N1CCC[C@H]1[C@H](OC)[C@@H](C)C(=O)N[C@H](C)[C@@H](O)c1ccccc1)OC)N(C)C(=O)[C@@H](NC(=O)[C@H](C(C)C)N(C)C(=O)OCc1ccc(NC(=O)[C@H](CCCNC(N)=O)NC(=O)CNC(=O)[C@@H](CCC(=O)O)NC(=O)CCCCCN2C(=O)CC(SC[C@H](NC(C)=O)C(=O)NCCOCCOCCOCCOCCC(=O)N[C@H](Cc3ccccc3)C(=O)N[C@@H](CCC(N)=O)C(=O)N[C@@H](CC3=CNC4C=CC=CC34)C(=O)N[C@@H](C)C(=O)N[C@H](C(=O)NCC(=O)N[C@@H](Cc3c[nH]cn3)C(=O)N[C@@H](CC(C)C)[C@@H](O)CC(=O)N[C@@H](CC(C)C)C(N)=O)C(C)C)C2=O)cc1)C(C)C (stereo partly drawn) | 0.428 µM | 0.885 µM | 0.11 µM | 0.0835 µM | 0.164 µM | 0.131 µM | 0.0683 µM | 0.0729 µM | – | – | – | – | – | – | 7.2 h | < 20% | 26.3% | Active | Toxic | 42 days
